Hits are enriched below; roughly 2% of the tested compounds scored in any of these assays.
T cell modulator = modulates CD8 T cell binding to vesicles; 2C CD8+ T cell-vesicle binding, flow cytometry; hits give low values; response (vesicle binding), % at 7 µM; actives 0.068% (n = 330,000); AID 2052;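 active = response, share of CD8 T cells binding vesicles, and their 90th percentile fluorescence all below set limits, cut at about 80% in these data, passing the limit was not always enough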;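 note: values below 100% mean blocked vesicle binding to the CD8+ T cells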
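Assay system – 2C mouse CD8+ T cells · Also added – QL9-loaded Drosophila micro-vesicles · Timing – Cell–vesicle co-incubation 1.5 h at 37 °C, staining 20 min on ice · Signal – flow cytometry of vesicle-bound cells · Measure – percent CD8+ FL2 mean versus row control · Controls – Peptide-free naked vesicles (low) and QL9 vesicles with 0.7% DMSO vehicle (high)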
NR2E3 ag-1 = human photoreceptor-specific nuclear receptor agonism. Q9Y5X4. CHO-S Gal4-NCOR/VP16-NR2E3 two-hybrid, luciferase. inhibition of corepressor binding, % at 3.98 µM. actives 0.35% (n = 360,000). AID 602229;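 active = inhibition above the mean of all tested compounds plus 3 SD, cut at about 70% in these data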;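 note: 0% = DMSO with NR2E3 transfected cells and 100% = cells lacking NR2E3 construct; higher means lower luciferase signal from less NR2E3 corepressor binding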
Target sequence (Q9Y5X4 whole entry, looked up, the tested form may be a part): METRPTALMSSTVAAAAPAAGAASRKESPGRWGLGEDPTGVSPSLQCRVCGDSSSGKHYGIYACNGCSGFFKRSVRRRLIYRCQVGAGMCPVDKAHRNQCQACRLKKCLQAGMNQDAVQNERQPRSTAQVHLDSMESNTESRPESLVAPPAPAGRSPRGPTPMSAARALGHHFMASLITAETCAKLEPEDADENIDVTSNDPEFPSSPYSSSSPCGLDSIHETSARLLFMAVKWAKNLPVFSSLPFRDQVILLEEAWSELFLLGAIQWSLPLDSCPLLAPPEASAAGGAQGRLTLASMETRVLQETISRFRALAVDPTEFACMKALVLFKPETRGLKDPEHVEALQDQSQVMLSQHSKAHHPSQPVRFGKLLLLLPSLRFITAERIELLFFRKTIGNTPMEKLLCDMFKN
Myeloid diff MLP = promotes myeloid progenitor differentiation | ER-HoxA9 myeloid progenitors, lysozyme-GFP differentiation, flow cytometry | calls only at 10 µM | actives 1% (n = 360,000) | AID 624256;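 active = normalized GFP-positive differentiation at or above the plate's own cutoff, the solvent-only control mean plus 3 SD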;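 note: cells exposed to compound for four days before flow analysis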
GAA850 FXN act = frataxin GAA850 promoter activation; HEK293 lucGAA850 FXN promoter luciferase reporter, 24 h; percent of 10 µM SAHA response; activation, % at 6 µM; actives 0.56% (n = 360,000);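 active = activation above the average of all compounds screened plus 3 SD, cutoff fixed separately per campaign, cut at about 7.5% in these data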;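 note: 0% = DMSO wells and 100% = 10 µM SAHA wells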
NR2E3 ag-2 = NR2E3 (human) agonism; actives 0.12% (n = 320,000); GST-NR2E3/biotin-RetCOR TR-FRET, 1536-well; inhibition of corepressor binding, % at 4.78 µM;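 active = percent inhibition above the cutoff of mean plus 3 SD of all tested compounds, set per screening campaign, cut at about 20% in these data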;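 note: 0% = DMSO wells and 100% = biotin wells as full block of FRET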
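System: GST-tagged NR2E3 plus biotinylated RetCOR corepressor; Buffer or medium: pH 7.5 Tris-based buffer; Probe or stimulus: RetCOR corepressor, biotinylated, 7 nM; Doses: compound at 4.8 µM, single dose; Schedule: 5 h incubation at 4 °C; Technique: time-resolved FRET; Evaluation: percent inhibition of TR-FRET ratio; Replication: one well per compound, singlicate testing.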
Myeloid diff = promotes myeloid progenitor differentiation. shares compounds with Myeloid diff MLP. ER-HoxA9 myeloid progenitors, GFP/Mac1 double-positive flow. calls only. actives 2% (n = 2,300);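 active = share of green or green-and-red cells above 9 and 9% in run 1 or 4 and 3% in run 2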
GFP autofluor = compound fluorescence in myeloid differentiation counter-screen; actives 7.4% (n = 2,300); fluorescence response, % (test concentration not listed); AID 651707; ER-HoxA9 myeloid progenitors, no estrogen, GFP autofluorescence flow cytometry; vehicle wells 0%, positive control 100%; shares compounds with Myeloid diff MLP;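 active = over 5% cells positive for green fluorescent reporter, or over 2% positive for both it and APC stain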;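 note: range taken on the double positive population between DMSO and positive control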
* = called active by the depositor; i = inactive; . = no result shown; + = active, no number.

SMILES	T cell modulator	NR2E3 ag-1	Myeloid diff MLP	GAA850 FXN act	NR2E3 ag-2	Myeloid diff	GFP autofluor
COCCCNC(=O)[C@@H](Cc1ccccc1)NC(=O)CC[C@H]1O[C@@H](n2ccc(=O)[nH]c2=O)[C@H](O)[C@@H]1O	.	21	i	.	.	.	.
C#CCOCCOCCOCCNc1nc(N2CCOCC2)nc(N2CCN(C(=O)[C@H]([C@@H](C)CC)n3cc(CCCCN)nn3)CC2)n1	.	-29	+	1	1	i	1
CCCCOc1cccc(C2C(C(=O)c3ccc(C)o3)=C(O)C(=O)N2c2nnc(C)s2)c1 (configuration not stated)	.	-41	+	2	.	i	2
O=C(CSCc1cccc(Cl)c1)Nc1ccccc1-c1ccccc1	229	-25	i	3	-3	.	.
COc1ccccc1CN(C(=O)Cc1cccs1)C(C(=O)NC1CCCC1)c1ccncc1 (configuration not stated)	382	-45	i	4	3	i	0
COc1ccc(CCN2C(=O)CS/C2=N\NC(=O)c2ccc(C(C)(C)C)cc2)cc1OC	179	-12	i	1	0	i	0
COc1ccc(-n2c(C)cc(/C=C3\SC(=S)N(Cc4ccco4)C3=O)c2C)cc1	i	-24	+	1	-1	+	3
CS(=O)(=O)N1CCC(C(=O)Nc2cc(Cl)c(Cl)cc2Cl)CC1	282	8	i	1	0	i	2
Cc1cccc(C)c1NC(=O)C1(C)CSCC(=O)N1CCOc1ccccc1 (configuration not stated)	.	.	i	.	.	i	0
COc1ccc(F)cc1C(=O)C1CCCN(C(=O)c2ccc(C(C)=O)s2)C1 (configuration not stated)	607	-25	i	4	-2	.	.
CCCCCCCCN1C(=O)[C@H](CC(=O)N2CCSCC2)C[C@@]2(C(=O)OC)CCCCC=C12	.	7	i	.	.	.	.
CC(C)N1C(=O)S/C(=C/c2ccc(Sc3nc4ccccc4[nH]3)o2)C1=O	262	43	i	0	5	i	0
CCS(=O)(=O)c1ccc2c(c1)N(S(C)(=O)=O)CC(C(=O)NC1CC1)O2 (configuration not stated)	515	-12	+	2	-2	i	2
C/C(=N\Nc1ccccc1)c1c(O)cc(C)oc1=O	252	-15	i	1	5	.	.
Cc1nn(CCC(=O)O)c2nc(-c3cccnc3)cc(C(F)(F)F)c12	310	-6	i	1	-2	.	.
CCCC(=O)NC(=S)Nc1ccc(N2CCOCC2)c(Cl)c1	499	-6	i	4	-1	i	0
NS(=O)(=O)c1ccc(NC(=O)CN2CCCc3ccccc32)cc1	124	10	+	1	2	i	0
C=CCN(CC=C)c1cnn(-c2nc3ccccc3[nH]2)c(=O)c1Cl	337	-140	i	2	0	.	.
C#CCOCCOCCOCCNc1nc(N2CCN(C(=O)[C@H]([C@@H](C)CC)n3cc([C@@H](N)CO)nn3)CC2)nc(N2CCN(C(=O)[C@H](Cc3ccc(O)cc3)n3cc([C@@H](N)C(C)CC)nn3)CC2)n1 (some centres not stated)	.	17	i	-2	3	i	0
COc1cc2[nH]c(=O)n(CCCC(=O)N3CC=C(c4ccccc4)CC3)c(=O)c2cc1OC	274	-12	+	0	-2	i	0
CC(C)N1CCN(c2ccncc2S(=O)(=O)N2CCN(C)CC2)CC1	.	8	i	1	.	.	.
COc1ccc(C2/C(=C(/O)c3ccc(Br)cc3)C(=O)C(=O)N2C)cc1 (configuration not stated)	193	-31	i	2	8	.	.
CCn1c(SCC(=O)N2CCN(c3ccc(F)cc3)CC2)nc2ccccc2c1=O	186	43	i	-2	5	i	0
COc1cccc(/C=N/NC(=O)c2cc(-c3cccn3C)n[nH]2)c1O	252	10	i	-5	0	i	0
O=C(C[C@H]1C/C=C\CCC(=O)O[C@@H](c2ccccc2)CNC1=O)NCCO	257	-37	i	1	.	.	.
SMILES	T cell modulator	NR2E3 ag-1	Myeloid diff MLP	GAA850 FXN act	NR2E3 ag-2	Myeloid diff	GFP autofluor
CC(C)C(NC(=O)c1ccc(F)cc1)C(=O)NCC1CCCO1 (configuration not stated)	227	-15	i	2	1	.	.
O=C(Nc1ccccc1)c1ccc2nc(-c3ccco3)c(-c3ccco3)nc2c1	345	-18	i	1	0	i	0
CN1/C(=C\C=C2/SC(=S)N(CC(=O)O)C2=O)C(C)(C)c2ccccc21	221	3	i	0	0	.	.
CCOC(=O)N1CCN(C(=O)c2ccc(Cn3c(=S)[nH]c4cc(OCC)c(OCC)cc4c3=O)cc2)CC1	151	-5	+	-2	-1	i	0
CC(=O)Nc1cc(-c2cccc(CO)c2)cn2c(-c3ccc(C(C)=O)cc3)cnc12	.	-16	i	0	.	.	.
COC(=O)[C@]12CCCCC=C1N(CCc1ccc(OC)c(OC)c1)C(=O)[C@H](CC(=O)NCC1CCCCC1)C2	.	.	i	.	.	.	.
Cc1cccc(NC(=O)CSc2nc(=O)n(CCCN3CCOCC3)c3c2CCCC3)c1	250	-6	+	0	2	i	0
CN[C@H](C)C(=O)NC[C@H]1O[C@@H](n2cnc3c(N)ncnc32)[C@H](O)[C@@H]1O	.	-29	i	2	.	.	.
O=[N+]([O-])c1ccc2[nH]c(O)c(N=Nc3ccc(F)cc3)c2c1	433	6	+	0	2	i	9.8*
CCCn1nnc(NC(=O)c2cc(Br)ccc2OC)n1	446	-9	i	3	7	i	0
C#CCNC(=O)C1=C[C@H](c2csc3ccccc23)[C@@H](CCCO)[C@H](OCC)O1	228	8	i	0	-2	.	.
COC(=O)c1ccccc1COc1cccn2c(N(C)C(=O)CCC3CCCC3)c(C)nc12	.	5	i	-2	.	.	.
COc1ccc2c(CC(=O)Nc3nc(C)cs3)coc2c1	238	-38	i	1	1	.	.
CCOC(=O)/C(=C/C=C1\Sc2ccccc2N1CC)C(C)=O	519	-43	i	4	-5	i	0
COc1cc(OC)nc(C(NC(=O)C2CCN(Cc3ccc(Oc4ccccc4)cc3)CC2)c2ccc(F)cc2)n1 (configuration not stated)	.	12	i	0	.	.	.
Cc1ccc(-n2nnnc2C(=Cc2ccc(N(C)C)cc2)c2nnnn2-c2ccc(C)cc2)cc1	254	17	+	-2	3	i	1

Assay outcomes deposited in PubChem BioAssay by several laboratories.
